# Sampled rows, rich in hits. Any-hit rate of the full collection: about 2.2%.
# NR2E3 ag-1 = activates human photoreceptor nuclear receptor NR2E3 | GST-NR2E3/biotin-RetCOR TR-FRET, 1536-well | inhibition of corepressor binding, % at 4.78 µM | 320,000 compounds, 0.12% hits;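 active = percent inhibition above the cutoff of mean plus 3 SD of all tested compounds, set per screening campaign, cut at about 20% in these data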
# Target sequence (Q9Y5X4 whole entry, looked up): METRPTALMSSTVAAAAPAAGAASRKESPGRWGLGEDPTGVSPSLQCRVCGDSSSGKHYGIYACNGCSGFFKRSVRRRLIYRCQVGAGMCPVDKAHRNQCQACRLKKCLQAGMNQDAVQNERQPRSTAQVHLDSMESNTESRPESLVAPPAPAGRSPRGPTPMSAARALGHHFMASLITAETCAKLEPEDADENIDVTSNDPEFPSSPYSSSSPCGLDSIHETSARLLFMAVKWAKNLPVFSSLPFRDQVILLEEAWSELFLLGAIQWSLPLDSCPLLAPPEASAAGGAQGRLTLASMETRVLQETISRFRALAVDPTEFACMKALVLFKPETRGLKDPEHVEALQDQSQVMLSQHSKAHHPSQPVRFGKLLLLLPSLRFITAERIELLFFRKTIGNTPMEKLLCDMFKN
#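 system = GST-tagged NR2E3 plus biotinylated RetCOR corepressor | input = 1.35 nM GST-NR2E3 | also added = 7 nM biotin-RetCOR | schedule = 5 h incubation at 4 °C | measured by = TR-FRET with europium anti-GST and streptavidin-D2, 340 nm excitation | read-out = percent loss of FRET ratio relative to control wells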
# GAA850 FXN act = activators of GAA850 frataxin (FXN) promoter | activation, % at 6 µM | HEK293 lucGAA850 FXN promoter luciferase reporter, 24 h; percent of 10 µM SAHA response | 360,000 compounds, 0.56% hits;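 active = activation above the average of all compounds screened plus 3 SD, cutoff fixed separately per campaign, cut at about 7.5% in these data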
# NR2E3 ag-2 = activates human NR2E3 receptor; CHO-S Gal4-NCOR/VP16-NR2E3 two-hybrid, luciferase; inhibition of corepressor binding, % at 3.98 µM; 360,000 compounds, 0.35% hits; AID 602229;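 active = inhibition above the mean of all tested compounds plus 3 SD, cut at about 70% in these data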;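 also: higher means lower luciferase signal from less NR2E3 corepressor binding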
# GalR3 antag = human GalR3 antagonism | O60755 | inhibition, % at 3 µM | 360,000 compounds, 0.44% hits | HEK293 GalR3-CNG cAMP membrane potential fluorescence; galR3 body fused to GalR1 C-terminus;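 active = inhibition above the screen-wide average plus 3 SD, cut at about 13% in these data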;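 also: forskolin and galanin both at EC90 stimulate the cells; cAMP rise reported by CNG channel membrane potential dye signal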
# Target sequence (O60755 1-299 limits assumed): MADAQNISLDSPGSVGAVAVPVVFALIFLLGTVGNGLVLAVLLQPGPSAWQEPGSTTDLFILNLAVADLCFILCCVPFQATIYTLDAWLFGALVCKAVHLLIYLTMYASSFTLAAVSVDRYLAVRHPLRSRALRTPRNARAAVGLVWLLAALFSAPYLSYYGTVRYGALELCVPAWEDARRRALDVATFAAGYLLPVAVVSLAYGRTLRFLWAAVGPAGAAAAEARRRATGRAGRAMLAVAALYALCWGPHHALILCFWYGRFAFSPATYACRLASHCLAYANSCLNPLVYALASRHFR
# V-ATPase pH = regulators of yeast V-ATPase proton transport. response, % at 10 µM. S. cerevisiae, pHLuorin cytosolic pH fluorescence. AID 504577. 350,000 compounds, 0.37% hits; in the data active = response mostly above about 7.3%, no sharp cut-off; inactive = mostly below about 5.4%; also: actives read high
# HIV Env fusion = HIV envelope-mediated fusion inhibition | HeLa-JRFL Env/CEM21 cell fusion, luciferase | inhibition, % at 12.3 µM | 360,000 compounds, 1.1% hits | AID 651610;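 active = mean replicate inhibition score of at least 50 and every replicate individually at or above 50; inconclusive = only one of the two criteria met; inactive = mean below 50 and not all replicates reaching 50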
# NR2E3 ag confirm = confirmation of human NR2E3 agonists; shares compounds with NR2E3 ag-2; CHO-S mammalian two-hybrid NR2E3-NCOR, luciferase luminescence; inhibition, % at 3.98 µM; 2,300 compounds, 51% hits; AID 624378;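 active = average inhibition above a cutoff equal to the mean inhibition of all tested compounds plus one SD, cut at about 70% in these data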
# GAL4-VP16 luc = reduces GAL4-VP16 reporter signal in NR2E3 counterscreen; CHO-S GAL4-VP16 luciferase reporter, luminescence; shares compounds with NR2E3 ag-2; inhibition, % at 3.98 µM; 2,300 compounds, 29% hits;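 active = mean inhibition above a cutoff equal to the average over all tested compounds plus one standard deviation, cut at about 70% in these data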;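 also: luciferase from a UAS reporter driven by GAL4-VP16 transactivation; higher means less reporter light so more repression of VP16 activity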
# A number is an active result; n = inactive; u = inconclusive; x = no result shown; + = active, no number.
SMILES,NR2E3 ag-1,GAA850 FXN act,NR2E3 ag-2,GalR3 antag,V-ATPase pH,HIV Env fusion,NR2E3 ag confirm,GAL4-VP16 luc
COc1ccc(C(=O)COC(=O)c2ccc(OC)c(OC)c2)cc1OC,n,n,n,n,n,x,x,x
CCOc1ccccc1CNc1ncnc2ccc(-c3c(C)noc3C)cc12,n,n,82.0,n,n,69.9,81.1,n
COc1ccc(NS(=O)(=O)c2ccc(O)c(NC(=O)c3ccc(S(=O)(=O)N4CCCCCC4)cc3)c2)cc1,n,n,n,n,n,n,x,x
C[C@@H]1CN([C@@H](C)CO)C(=O)c2cc(NC(=O)C3CCCCC3)ccc2O[C@@H]1CN(C)CC1CCCCC1,x,x,x,x,x,n,x,x
C[C@H](CO)N1C[C@H](C)[C@H](CN(C)Cc2ccncc2)OCCCC[C@H](C)Oc2ccc(N(C)C)cc2C1=O,x,x,x,x,x,n,x,x
CCOC(=O)N1CCN(C(=O)c2ccc(NS(=O)(=O)c3ccc(C)cc3)cc2)CC1,n,n,n,n,n,n,x,x
Cn1c(=O)c2[nH]c(CCCCCCCCc3nc4ccccc4[nH]3)nc2n(C)c1=O,x,n,n,n,n,n,79,n
CC(=O)Nc1ccc(S(=O)(=O)Oc2ccc(C(=S)N3CCCCC3)cc2)cc1,n,n,n,n,n,u,70.2,n
CC(C)CC(N)c1csc(NC(=O)c2cc(C(C)(C)C)nn2Cc2ccccc2)n1 (stereo not given),x,n,n,n,x,n,n,n
CCCNC(=O)N(C)C[C@H]1Oc2cc(-c3ccccc3F)ccc2S(=O)(=O)N([C@H](C)CO)C[C@@H]1C,x,x,x,x,x,n,x,x
COc1ccc(CNC(=O)c2cccc3c(-c4cccc(C(N)=O)c4)coc23)cc1OC,x,n,n,n,x,n,n,n
S=c1[nH]cnc2scc(-c3ccc(Cl)cc3)c12,n,n,n,n,n,n,n,n
Cc1noc(C)c1S(=O)(=O)Nc1ccc2c(c1)C(=O)N([C@@H](C)CO)C[C@H](C)[C@H](CN(C)C(=O)Nc1ccccc1)OCCCC[C@H](C)O2,x,x,x,x,x,n,x,x
COC(=O)C[C@H]1C[C@H]2c3cc(NC(=O)c4cccnc4)ccc3O[C@H]2[C@@H](CO)O1,x,x,x,x,x,n,x,x
Cc1ccn2c(Nc3ccccc3)c(-c3ccccn3)nc2c1,n,n,n,n,n,66,91,n
C[C@@H]1CN([C@H](C)CO)S(=O)(=O)c2ccc(C#C[C@@H](C)O)cc2O[C@@H]1CN(C)C(=O)CC1CC1,x,x,x,x,x,n,x,x
CCN(CC)S(=O)(=O)c1ccc(N2CCN(c3ccccc3OC)CC2)c(N)c1,n,n,105,n,n,n,93,74
O=C(C[C@@H]1C=C[C@@H](NC(=O)NC2CCCCC2)[C@H](CO)O1)NCc1ccc(F)cc1,x,x,x,x,x,n,x,x
Cc1cc(NC(=O)CSc2nc3c(sc4ccccc43)c(=O)n2CCCN2CCOCC2)n[nH]1,n,n,72,n,n,n,96,n
CN(C)c1nc(=NCc2ccco2)ss1,n,n,76,x,n,x,n,n
N/C(=N\OC(=O)c1ccc2c(c1)OCO2)c1cccc([N+](=O)[O-])c1,n,n,n,n,n,n,x,x
CC1CCc2c(sc3ncn(CCO)c(=O)c23)C1 (stereo not given),n,n,n,n,n,n,x,x
C[C@H](O)C#Cc1cnc2c(c1)C(=O)N([C@@H](C)CO)C[C@@H](C)[C@@H](CN(C)C(=O)Nc1ccc(F)cc1)O2,x,x,x,x,x,n,x,x
Cc1ccc(NS(=O)(=O)c2ccc(C(=O)N3CCN(c4ccccn4)CC3)cc2)cc1,n,n,n,n,n,x,n,n
Cc1ccc(Nc2nc(N/N=C/c3c[nH]c4ccccc34)nc(N3CCOCC3)n2)cc1,n,n,n,n,n,n,n,n
SMILES,NR2E3 ag-1,GAA850 FXN act,NR2E3 ag-2,GalR3 antag,V-ATPase pH,HIV Env fusion,NR2E3 ag confirm,GAL4-VP16 luc
Cc1ccc(C(=O)Nc2cccc(C(=O)NCc3ccco3)c2)cc1,n,n,n,n,n,x,n,n
CC(O)(c1cccnc1)c1nc(-c2cccc(C(F)(F)F)c2)cs1 (stereo not given),x,n,n,n,x,n,n,n
Cc1cccn2c(Nc3ccccc3)c(-c3ccccn3)nc12,n,n,82,n,n,n,n,n
CCOc1ccc(NS(=O)(=O)c2ccc(C(=O)N3CCCC(C)C3)cc2)cc1 (stereo not given),n,n,n,n,n,x,73.8,n
Brc1ccc(-c2nnc3sc(CN4CCc5ccccc5C4)cn23)cc1,x,n,n,n,n,n,x,x
C[C@@H]1CN([C@@H](C)CO)C(=O)c2cc(C#CCc3ccccc3)cnc2O[C@H]1CN(C)C(=O)C1CCC1,x,x,x,x,x,n,x,x
O=C(Nc1cccc(C(F)(F)F)c1)N1CCC(c2nc(-c3ccc(F)cc3)no2)CC1,n,n,n,n,n,68.8,n,n
COc1ccc(S(=O)(=O)N[C@@H]2CC[C@H](CCNC(=O)Cc3ccccn3)O[C@@H]2CO)cc1,x,x,x,x,x,n,x,x
CCN1/C(=C/C=C/c2oc3ccc(-c4ccccc4)cc3[n+]2CC)Oc2ccc(-c3ccccc3)cc21,n,n,80,n,+,77,100,93
COc1ccc(NC(=O)Nc2ccc3c(c2)C(=O)N([C@H](C)CO)C[C@H](C)[C@H](CN(C)C)OCCCC[C@H](C)O3)cc1,x,x,x,x,x,n,x,x
c1ccc(-c2nnc3sc(CN4CCc5ccccc54)cn23)cc1,n,n,n,n,n,x,n,n
CO[C@H]1CN(C)C(=O)c2ccc(NS(C)(=O)=O)cc2OC[C@H](C)N(C(=O)c2ccc3c(c2)OCO3)C[C@@H]1C,x,x,x,x,x,n,x,x
COc1cc2c(cc1OC)/C(=C/C(=O)c1cccc([N+](=O)[O-])c1)NCC2,n,n,n,n,n,n,x,x
CO[C@H]1CN(C)C(=O)c2cc(C#N)ccc2OC[C@H]2O[C@H](CC[C@H]2OC)CCN(C)C(=O)[C@@H]1C,x,x,x,x,x,n,x,x
C[C@@H]1CN([C@@H](C)CO)C(=O)c2cc(C#CCN(C)C)cnc2O[C@@H]1CN(C)Cc1ccncc1,x,x,x,x,x,n,x,x
CC(C)CNc1ncnc2c1ncn2[C@H]1CN(Cc2ccc(-c3ccccc3)cc2)C[C@@H](CO)O1,x,n,n,n,x,n,88.7,n
CC(=O)N(C)C[C@@H]1Oc2cc(-c3ccc(C#N)cc3)ccc2S(=O)(=O)N([C@H](C)CO)C[C@H]1C,x,x,x,x,x,n,x,x
CCOC(=O)N1CCN(C(=O)c2ccc(S(=O)(=O)Nc3ccc(C)cc3)cc2)CC1,x,n,n,n,n,n,81.0,n
C[C@@H]1CCCCO[C@@H](CN(C)C(=O)Nc2ccccc2)[C@H](C)CN([C@H](C)CO)C(=O)c2cc(NC(=O)NC3CCCCC3)ccc2O1,x,x,x,x,x,n,x,x
O=C(Cn1cnc2ccccc21)Nc1ccc(SC(F)F)cc1,n,n,n,73.8,n,n,94.3,77.8
CCS(=O)(=O)Nc1ccc2c(c1)C(=O)N(C)[C@@H]1CC[C@H](CC(=O)NC)O[C@@H]1CO2,x,x,x,x,x,n,x,x
CC(=O)N1CCc2cc(S(=O)(=O)NC3CCCc4ccccc43)ccc21 (stereo not given),n,n,n,n,n,x,n,n
COc1ccccc1-n1c(=O)oc2ccc(Cl)cc2c1=O,n,n,73.2,n,n,x,96.3,n
